The record followed here is ChEMBL document CHEMBL4024790 (J Med Chem, 2018).

The test system of series [1] is Liver. In words: Drug metabolism in human liver microsomes assessed as 1-(7-methyl-5-(1-methyl-5-(5-(trifluoromethyl)pyridin-2-yl)-1H-pyrazol-4-yl)imidazo[1,5-f][1,2,4]triazin-4-yl)azetidin-3-ol formation at 1 to 50 uM after 1 hr by LC-MS/MS analysis. In kind it is ADME, microsome. Summed up: (§1)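 Rat, dog or human liver microsomes or hepatocytes (P450 0.35–0.5 µM final) incubated with compound at 1, 10 or 50 µM in 100 mM phosphate buffer with 1 mM NADP regenerating system, 37°C for 1 h; quenched with 4 volumes acetonitrile, centrifuged, supernatant evaporated, reconstituted in 5% aqueous acetonitrile and analysed by reversed-phase LC.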
(Liver microsomes are a subcellular fraction often used to study metabolism.)

Series [2] has as its system Liver. The experiment in a line: Drug metabolism in rat liver microsomes assessed as 3-(7-methyl-5-(1-methyl-5-(5-(trifluoromethyl)pyridin-2-yl)-1H-pyrazol-4-yl)imidazo[1,5-f][1,2,4]triazin-4-ylamino)propanoic acid formation at 1 to 50 uM after 1 hr by LC-MS/MS analysis. Type of series: ADME, microsome. Summed up: as §1
For series [3], the system named is Liver. The experiment in a line: Drug metabolism in rat liver microsomes assessed as 1-(7-methyl-5-(1-methyl-5-(5-(trifluoromethyl)pyridin-2-yl)-1H-pyrazol-4-yl)imidazo[1,5-f][1,2,4]triazin-4-yl)azetidin-3-ol formation at 1 to 50 uM after 1 hr by LC-MS/MS analysis. In kind it is ADME, microsome. A digest of the protocol:
as §1

The test system of series [4] is Rattus norvegicus. The experiment in a line: Cardiotoxicity in rat at 5 to 250 mg/kg/day, po up to 15 days by microscopic method. In kind it is toxicity, organism-based. As to conditions: in vivo, 360 h; call rule not given here. Summed up: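 Exploratory rat toxicity study, oral dosing at 5, 50 and 250 mg/kg/day for up to 15 days, with microscopic examination of heart and vasculature and measurement of plasma and brain exposure.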

In series [5] the test system is Rattus norvegicus. In words: Toxicity in rat assessed as effect on vasculature at 5 to 250 mg/kg/day, po up to 15 days by microscopic method. In kind it is organism-based. As to conditions: in vivo, 360 h.
In series [6] the test system is Rattus norvegicus. The experiment in a line: Effect on spontaneous locomotor activity in Long Evans rat at 0.32 to 3.2 mg/kg, sc. Type of series: ADME, organism-based. As to conditions: in vivo. A digest of the protocol: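 Rats dosed SC at 0.32, 1.0 and 3.2 mg/kg; conditioned avoidance responding also run in combination with risperidone 0.032 mg/kg.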
Series [7] relates to Rattus norvegicus. In words: Reversal of ketamine-induced working memory deficit in Long Evans rat assessed as unbound brain concentration required to show effect at 0.1 mg/kg, sc by radial arm maze assay. Type of series: functional, organism-based. A digest of the protocol:
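Rats trained in a radial arm maze working-memory task, with deficit induced by ketamine. Compound dosed sc; errors compared with vehicle + ketamine. N = 20–23 per group, Hochberg test. Cbu at the tested doses estimated from satellite pharmacokinetic animals.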

The next series is filed under the species Mus musculus. The experiment in a line: Increase in cGMP level in CD-1 mouse brain cortex assessed per nM of unbound brain concentration by immunoassay. In kind it is functional. A digest of the protocol: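 CD-1 mice dosed SC (solution in 20% SBE-β-CD with 2 molar equivalents 1N HCl, 1 mL/kg); euthanized by focused microwave irradiation of brain; cortex, striatum, hippocampus homogenized in 0.5 N HCl, centrifuged; cyclic nucleotides in supernatant by enzyme immunoassay. Unbound brain exposure from satellite animals; dose-response and time-course data combined with linear model; one-way ANOVA with Fisher's PLSD.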

In the next series the target is Cytochrome P450 2C9 (Homo sapiens, UniProt P11712). The experiment in a line: Inhibition of recombinant human CYP2C9. Type of series: ADME. As to conditions: recombinant enzyme.
Chain of Cytochrome P450 2C9 (P11712 whole entry): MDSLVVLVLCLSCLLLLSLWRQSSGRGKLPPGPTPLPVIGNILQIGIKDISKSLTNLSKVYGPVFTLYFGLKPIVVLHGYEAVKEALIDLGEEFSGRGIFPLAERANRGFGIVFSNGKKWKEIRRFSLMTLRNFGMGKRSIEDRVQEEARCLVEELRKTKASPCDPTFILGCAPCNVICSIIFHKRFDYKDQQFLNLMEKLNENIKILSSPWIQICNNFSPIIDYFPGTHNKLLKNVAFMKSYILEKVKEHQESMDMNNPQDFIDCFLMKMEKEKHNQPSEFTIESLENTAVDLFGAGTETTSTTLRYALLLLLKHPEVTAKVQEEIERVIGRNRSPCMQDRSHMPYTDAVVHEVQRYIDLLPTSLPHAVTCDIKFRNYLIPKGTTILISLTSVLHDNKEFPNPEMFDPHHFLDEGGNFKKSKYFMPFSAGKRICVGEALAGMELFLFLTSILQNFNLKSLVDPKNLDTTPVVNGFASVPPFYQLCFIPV
In another series the target is Cytochrome P450 2C19 (Homo sapiens, UniProt P33261). The experiment in a line: Inhibition of recombinant human CYP2C19. Type of series: ADME. As to conditions: recombinant enzyme.
Chain of Cytochrome P450 2C19 (P33261 whole entry): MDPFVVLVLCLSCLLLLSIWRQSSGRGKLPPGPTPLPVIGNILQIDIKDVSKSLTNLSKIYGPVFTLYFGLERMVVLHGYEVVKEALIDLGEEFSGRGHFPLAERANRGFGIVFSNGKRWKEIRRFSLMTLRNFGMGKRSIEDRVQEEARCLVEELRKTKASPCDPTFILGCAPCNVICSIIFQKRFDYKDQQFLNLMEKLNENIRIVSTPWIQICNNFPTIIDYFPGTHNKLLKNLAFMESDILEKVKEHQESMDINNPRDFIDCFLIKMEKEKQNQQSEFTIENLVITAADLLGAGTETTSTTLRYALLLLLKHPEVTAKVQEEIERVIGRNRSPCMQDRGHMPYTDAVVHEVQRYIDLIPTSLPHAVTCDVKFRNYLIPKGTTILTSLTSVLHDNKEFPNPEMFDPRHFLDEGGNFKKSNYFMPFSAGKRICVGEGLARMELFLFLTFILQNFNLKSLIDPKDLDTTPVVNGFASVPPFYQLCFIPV
The target of another series is T1, Cytochrome P450 1A2 (Homo sapiens, UniProt P05177).
T1 sequence (P05177 whole entry): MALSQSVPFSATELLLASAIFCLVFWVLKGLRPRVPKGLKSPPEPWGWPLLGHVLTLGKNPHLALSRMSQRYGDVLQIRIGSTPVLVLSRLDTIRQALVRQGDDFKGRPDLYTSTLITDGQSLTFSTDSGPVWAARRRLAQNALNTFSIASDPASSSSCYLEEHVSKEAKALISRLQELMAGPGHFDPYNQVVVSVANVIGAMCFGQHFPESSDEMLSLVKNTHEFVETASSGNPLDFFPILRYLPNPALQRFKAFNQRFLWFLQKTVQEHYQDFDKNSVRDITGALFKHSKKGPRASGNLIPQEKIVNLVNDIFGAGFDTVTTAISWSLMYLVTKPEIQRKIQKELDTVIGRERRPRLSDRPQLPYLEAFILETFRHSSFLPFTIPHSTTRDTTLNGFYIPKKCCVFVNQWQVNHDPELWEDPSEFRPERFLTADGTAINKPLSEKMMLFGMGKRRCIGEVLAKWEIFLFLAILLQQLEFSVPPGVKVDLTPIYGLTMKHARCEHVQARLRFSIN
In words: Time-dependant inhibition of recombinant human CYP1A2. Type of series: ADME. As to conditions: recombinant enzyme.

Another series concerns the target T2, Cytochrome P450 2B6 (Homo sapiens, UniProt P20813).
T2 sequence (P20813 whole entry): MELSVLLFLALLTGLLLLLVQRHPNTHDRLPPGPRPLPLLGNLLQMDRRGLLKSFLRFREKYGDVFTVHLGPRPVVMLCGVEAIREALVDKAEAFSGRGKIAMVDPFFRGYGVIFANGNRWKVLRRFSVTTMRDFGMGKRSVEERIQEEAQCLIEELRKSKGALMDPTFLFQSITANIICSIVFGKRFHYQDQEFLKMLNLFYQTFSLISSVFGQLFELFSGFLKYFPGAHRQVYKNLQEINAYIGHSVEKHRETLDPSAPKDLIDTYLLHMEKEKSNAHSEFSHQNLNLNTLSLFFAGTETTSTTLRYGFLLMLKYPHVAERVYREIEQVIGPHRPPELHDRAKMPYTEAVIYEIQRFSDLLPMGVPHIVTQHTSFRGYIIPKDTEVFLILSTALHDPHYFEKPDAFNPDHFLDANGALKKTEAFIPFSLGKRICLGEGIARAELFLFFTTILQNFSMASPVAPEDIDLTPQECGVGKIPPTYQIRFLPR
In words: Time-dependant inhibition of recombinant human CYP2B6. In kind it is ADME. As to conditions: recombinant enzyme.

The target in a further series is Cytochrome P450 2D6 (Homo sapiens, UniProt P10635). The experiment in a line: Time-dependant inhibition of recombinant human CYP2D6. As to conditions: recombinant enzyme. Type of series: ADME.
Chain of Cytochrome P450 2D6 (P10635 whole entry): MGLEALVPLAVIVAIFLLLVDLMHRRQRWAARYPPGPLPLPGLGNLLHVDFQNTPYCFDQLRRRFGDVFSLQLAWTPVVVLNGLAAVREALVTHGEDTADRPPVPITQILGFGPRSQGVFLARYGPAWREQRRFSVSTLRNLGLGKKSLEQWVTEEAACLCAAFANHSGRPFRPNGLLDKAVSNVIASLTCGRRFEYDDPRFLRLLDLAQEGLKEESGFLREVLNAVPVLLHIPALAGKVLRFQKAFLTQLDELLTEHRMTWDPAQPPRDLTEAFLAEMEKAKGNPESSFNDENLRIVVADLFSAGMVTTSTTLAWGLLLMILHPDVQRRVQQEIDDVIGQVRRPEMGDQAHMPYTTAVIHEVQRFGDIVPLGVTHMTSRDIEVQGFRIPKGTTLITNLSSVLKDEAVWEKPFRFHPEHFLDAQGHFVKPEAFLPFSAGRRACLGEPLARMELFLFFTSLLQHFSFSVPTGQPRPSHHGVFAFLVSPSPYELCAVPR
The nature of series [8]: Ratio of unbound brain concentration to unbound plasma concentration in iv or sc dosed Wistar Han rat. As to conditions: brain and plasma, read-out: K(p,uu,brain). In kind it is ADME, organism-based. Summed up: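 Compound given sc to mice, iv and/or sc to rats, po to dogs and sc to monkeys; sc doses as a solution in 20% SBE-BCD + 2 molar equiv 1N HCl. Plasma, whole brain and CSF taken at matched times from 2 min to 24 h and quantified by LC-MS/MS. Fraction unbound in plasma and brain homogenate (diluted 4-fold, dilution factor 5 applied) by 6 h equilibrium dialysis against phosphate buffer at 37°C.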

Series [9] in a line: Terminal half life in Wistar Han rat at 5 mg/kg, po administered via gavage by LC-MS/MS analysis. Type of series: ADME, organism-based. As to conditions: in vivo, read-out: beta t1/2 (converted).
Series [10] is described as follows: Cmax in Wistar Han rat at 1 mg/kg, iv by LC-MS/MS analysis. Type of series: ADME, organism-based. Also on record: dose 1 mg/kg, route intravenous. As to conditions: in vivo. Summed up:
(§2)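 Male Wistar-Han rats given single 1 mg/kg IV; beagle dogs 0.3 mg/kg IV; solution in 20% (w/v) sulfobutyl ether β-cyclodextrin with hydrochloric acid, 1 mL/kg (rat) or 0.4 mL/kg (dog). Blood via carotid artery cannula between 2 min and 24 h into EDTA tubes; plasma analysed by LC-MS/MS with positive electrospray.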

Series [11] can be described thus: Cmax in beagle dog at 0.3 mg/kg, iv by LC-MS/MS analysis. In kind it is ADME, organism-based, Canis lupus familiaris. Details: dose 0.3 mg/kg, route intravenous. As to conditions: in vivo. A digest of the protocol:
as §2

With `Cc1nc(-c2cnn(C)c2-c2ccc(C(F)(F)F)cn2)c2c(N3CCC3)ncnn12` [PF-05180999], the Drug metabolism result with Liver [1], with Liver [2] and with Liver [3] was “Metabolite_Detected” throughout. Further, the Activity entry in the series with Rattus norvegicus [4] was “Non-Toxic”; in the series on Rattus norvegicus [5] it was “Non-Toxic”; with Rattus norvegicus [6], “Non-Toxic”; in the series listed under Mus musculus it was 0.63%. Moreover, the Drug uptake(free) with Rattus norvegicus [7] amounted to 3.1 nM. Besides, the “inhibition (INH)” value at Cytochrome P450 2C9 and at Cytochrome P450 2C19 was “Not Active” throughout. For the same molecule, the TDI result at Cytochrome P450 1A2, at Cytochrome P450 2B6 and on Cytochrome P450 2D6 was “Not Active” in each case. Further, the Kp uu in series [8] was determined as 0.71. Moreover, the half-life in series [9] was 1.4 h. The results for the Cmax in series [10] and in [11] were 1020 ng/mL and 293 ng/mL, respectively.

Broadly, the Cmax is the maximum level reached in the sampled fluid or tissue.
